Screening results (PubChem BioAssay)
In the library only some 3.5% were active in any assay of this set; here they are far more common.
mABHD4 FP = ABHD4 inhibitors, primary screen, biochemical, fluorescence polarization, mouse. (Lyso)-N-acylphosphatidylethanolamine lipase (Mus musculus), Q8VD66. purified mABHD4, FP-Rh probe fluorescence polarization. inhibition, % at 8.92 µM. 0.54% of 370,000 active. AID 720543, 2013;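 active means inhibition exceeding the mean over every tested compound plus 3 SD, cut at about 30% in these data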;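 further: 0% = plate median of compound wells and 100% = S159A mutant with DMSO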
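system = mouse ABHD4 enzyme, wild type | medium = HEPES pH 7.0, NaCl, Pluronic buffer | also added = FP-Rh probe | incubation = Enzyme–compound pre-incubation 45 min, then probe 60 min, both 25 °C | technique = fluorescence polarization, excitation 525 nm, emission 598 nm, BODIPY TMR filters | controls = S159A mutant high control, sample median low control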
rCAG binder = binders of r(CAG) RNA repeats, primary screen, biochemical, fluorescence | r(CAG) RNA repeat, TO-PRO-1 dye displacement fluorescence | AID 651821, 2012 | 1.3% of 370,000 active | inhibition, % at 3 µM;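 active means inhibition above the plate cutoff, the mean of all test compounds on that plate plus 3 SD, cut at about 35% in these data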;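 further: 0% = DMSO alone and 100% = 100 µM mitoxantrone as full dye displacement; higher means more dye released from RNA so lower well fluorescence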
HTRA1 inhibitor = HTRA1 serine protease inhibitors, primary screen, biochemical, fluorescence polarization, HTS. recombinant HTRA1, FP-rhodamine activity-based probe. inhibition, % at 5.96 µM. 0.5% of 340,000 active. AID 504803, 2011; in the data active means inhibition above about 36%;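 further: 0% = enzyme with DMSO and 100% = wells lacking enzyme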
Target sequence (Q92743 whole entry, looked up): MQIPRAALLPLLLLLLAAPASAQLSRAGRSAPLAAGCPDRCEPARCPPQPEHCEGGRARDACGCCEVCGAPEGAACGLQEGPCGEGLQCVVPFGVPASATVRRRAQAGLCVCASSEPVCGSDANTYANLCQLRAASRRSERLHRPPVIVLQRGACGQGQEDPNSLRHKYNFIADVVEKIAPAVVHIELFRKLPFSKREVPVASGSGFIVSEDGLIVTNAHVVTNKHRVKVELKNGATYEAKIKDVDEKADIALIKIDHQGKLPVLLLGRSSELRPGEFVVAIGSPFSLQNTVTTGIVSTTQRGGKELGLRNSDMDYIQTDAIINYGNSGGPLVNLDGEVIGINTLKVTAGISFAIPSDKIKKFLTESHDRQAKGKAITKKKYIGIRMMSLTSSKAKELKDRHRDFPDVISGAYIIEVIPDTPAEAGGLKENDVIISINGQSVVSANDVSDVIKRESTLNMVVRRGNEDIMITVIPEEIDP
SIAE primary = human SIAE inhibitors, primary screen, biochemical, fluorescence polarization, FP-Rh probe, 1536-well HTS | inhibition, % at 9.66 µM | 0.69% of 370,000 active | Sialate O-acetylesterase (Homo sapiens), Q9HAT2 | SIAE FP-Rh probe binding;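 active means inhibition above a cutoff: mean of compounds within the control limits plus 3 SD of those, cut at about 17% in these data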;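 further: 0% = plate median of compound wells and 100% = probe without SIAE protein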
PRMT1 inh = PRMT1 methyltransferase inhibitors, primary screen, biochemical, fluorescence polarization. Protein arginine N-methyltransferase 1 (Homo sapiens), Q99873. recombinant PRMT1, activity-based probe fluorescence polarization. inhibition, % at 2.79 µM. 1.3% of 370,000 active;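 active means inhibition above about 21% made by adding two undisclosed values, limit read from the data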
TCR-CD3 inh = inhibitors of human TCR-CD3 interaction, primary screen, biochemical, fluorescence, TAMRA-labeled TCR probe | inhibition, % at 9.4 µM | 0.37% of 360,000 active | AID 651800, 2012; in the data active means inhibition above about 19%;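 further: recombinant mutant TCR 2C K166C tagged with TAMRA read by polarization; 0% = receptor in buffer alone and 100% = receptor with positive control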
rCAG bind conf = small molecules binding CAG repeat RNA – biochemical, fluorescence, confirmation. 70% of 4,300 active. r(CAG) RNA repeat, TO-PRO-1 dye displacement fluorescence. inhibition, % at 3 µM. shares compounds with rCAG binder. AID 652065, 2013;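 active means inhibition above a per-plate cutoff, the mean inhibition of sample wells plus 3 SD, cut at about 35% in these data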;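 further: loss of TO-PRO-1 fluorescence as compound displaces dye from 1x1 AA loop RNA; 0% = DMSO only wells and 100% = 100 µM mitoxantrone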
DNA CAG counter = displacement of TO-PRO-1 from CAG DNA duplex, counter-screen for rCAG RNA repeat binder project, biochemical, fluorescence, TO-PRO-1 dye, d(CAG) DNA oligo; shares compounds with rCAG binder; d(CAG) DNA oligo TO-PRO-1 dye displacement; inhibition, % at 3 µM; 94% of 4,300 active; AID 652068, 2013;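 active means inhibition above its plate's cutoff, the mean test-well inhibition plus 3 SD, cut at about 4.8% in these data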;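 further: 0% = DNA dye mix with DMSO and 100% = 100 µM mitoxantrone; hits displace the dye from DNA and so lower well fluorescence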
* = called active by the depositor; · = no result given.

SMILES	mABHD4 FP	rCAG binder	HTRA1 inhibitor	SIAE primary	PRMT1 inh	TCR-CD3 inh	rCAG bind conf	DNA CAG counter
COc1ccc(CN2C(=O)c3ccccc3C2=O)cc1	-1.6	-6.2	2.8	1.6	-4.9	1.7	·	·
O=C1NC(Cc2cnc[nH]2)C(=O)N2CCCC12 (stereo unspecified)	0.0	0.2	·	-11.3	6.6	0.8	·	·
COc1ccc(C(C)c2cn(C)c3ccccc23)cc1 (stereo unspecified)	1.6	5.0	·	2.9	-2.6	·	·	·
Oc1ccccc1/C=N/n1c(-c2ccccc2)n[nH]c1=S	2.3	10.9	11.6	1.9	4.9	0.2	·	·
FC(F)(F)c1ccccc1Cc1c(-c2ccc(Cl)cc2)nc2ccc(Br)cn12	-20.9	64.0*	·	-11.8	5.8	-8.7	14.3	3.4
CCOc1cc(/C=C2\SC(=S)N(NS(=O)(=O)c3ccccc3)C2=O)ccc1O	-152.1	47.3*	-163.7	-139.3	-0.6	-59.9	28.0	8.6*
NC(=O)N/N=C1\c2ccccc2-c2c(C(N)=O)cccc21	0.5	1.6	-5.2	0.7	2.7	2.0	·	·
COCCCNC(=O)c1ccc2c3c(onc13)-c1ccccc1C2=O	·	·	6.0	·	·	·	·	·
Cc1ccc(CN2C(=O)N/C(=C/c3ccc(-c4ccc(C(=O)O)cc4)o3)C2=O)cc1	4.9	20.1	-4.6	-2.3	13.0	0.2	·	·
CCCCN1CCS(=O)(=O)N(Cc2ccc(Cl)cc2)C(C(=O)OC)C1 (stereo unspecified)	3.2	-2.1	·	-2.2	2.3	·	·	·
Cc1c(O)c2ccccc2n(-c2ccccc2)c1=O	-4.5	-0.3	5.9	2.1	-5.6	3.7	·	·
Nc1nc2c(c(=O)[nH]1)C(c1cccc3ccccc13)C1=C(N2)c2ccccc2C1=O (stereo unspecified)	-7.6	78.0*	-14.4	-18.4	8.8	2.7	57.1*	34.3*
O=C(O)c1c2c(nc3ccc(S(=O)(=O)N4CCC(C(=O)NC5CCCCCC5)CC4)cc13)CCCC2	24.1	36.0*	5.4	-0.3	11.4	-1.8	40.7*	13.3*
CCN(CC)C(=O)CSc1nc2ccccc2c(=O)n1-c1cccc(OC)c1	-12.1	0.2	-4.2	1.5	3.0	4.4	·	·
Cc1ccc(S(=O)(=O)NC(=O)C2(C)CCN2C(=O)CCc2ccc(Cl)cc2Cl)cc1 (stereo unspecified)	3.8	51.3*	·	2.6	1.2	2.9	33.6	6.0*
COC(=O)[C@@]12CCCCC3=C1N(CCC3)C(=O)[C@H]2CC(=O)N1CCN(C(=O)c2ccco2)CC1	0.5	0.5	·	-6.9	6.5	·	·	·
C[C@H](O)[C@@H]1CN2CCc3c([nH]c4c(-c5ccc6c(c5)OCO6)cccc34)[C@@H]2C[C@@H]1N(C)C(=S)NCCc1ccccc1	-10.7	8.3	·	0.0	-3.8	·	·	·
COC(=O)[C@@H]1N=C(c2ccc(OC)cc2)O[C@]12C(=O)N(Cc1cn(-c3ccccc3)nn1)c1cccc(Cl)c12	-8.9	10.7	·	-1.1	0.0	·	·	·
CCOc1ccc(/C=C2\SC(=S)N(NS(=O)(=O)c3ccccc3)C2=O)cc1OC	11.1	79.0*	-5.3	-16.2	8.9	-5.4	71.1*	35.2*
Cc1cc(C)cc(Nc2nc3c([nH]2)c(=O)n(C)c(=O)n3C)c1	4.2	58.3*	5.7	4.2	-1.6	5.4	18.1	12.5*
CN1C(=O)CC(NNC(=O)c2ccccc2)C1=O (stereo unspecified)	-0.7	0.7	0.8	-3.3	0.2	-3.8	·	·
COCc1nnc(NS(=O)(=O)c2ccc(Cl)cc2)s1	-6.1	1.7	-2.9	-3.1	-3.3	1.9	·	·
COc1ccc(/C=C2\SC(=S)N(C(C(=O)O)c3ccccc3)C2=O)c(OC)c1 (stereo unspecified)	-7.3	79.1*	-62.2	-11.9	-4.3	3.5	79.5*	45.4*
CN(c1ncc(C(F)(F)F)cc1Cl)N1C(=O)c2cccc(N)c2C1=O	-8.8	-20.5	-28.2	3.2	9.0	6.5	·	·
N#Cc1cccc(NC(=O)O[C@@H]2CC[C@@]34CCCN3C(=O)CCC[C@H]4C2)c1	-3.1	·	·	-7.7	1.1	·	·	·
SMILES	mABHD4 FP	rCAG binder	HTRA1 inhibitor	SIAE primary	PRMT1 inh	TCR-CD3 inh	rCAG bind conf	DNA CAG counter
Cc1cc(C)n2c(Nc3ccc4c(c3)OCCO4)c(-c3cc4ccccc4o3)nc2n1	17.8	14.2	·	10.5	2.7	-9.2	·	·
O=C1N=c2ccccc2=C1c1sc(Nc2cccc(O)c2)nc1O	20.3	60.5*	9.7	6.6	3.0	0.9	25.6	15.0*
Cc1nc(CSc2nsc(/C=C/N(C)C)c2C#N)cs1	7.4	56.5*	-35.0	2.0	-1.8	-19.3	25.4	12.9*
O=C(O)c1ccc(COc2ccccc2/C=C2\NC(=O)N(Cc3ccccc3F)C2=O)cc1	-21.4	42.4*	-31.1	-15.4	1.1	5.3	44.9*	13.7*
CC1CCC2(CCC(=O)N2CCCOC(=O)c2ccccc2)CC1 (stereo unspecified)	-3.4	-2.8	·	-2.2	-2.9	·	·	·
CCCCCCSc1nc(O)c(C2OC(=O)c3c2ccc(OC)c3OC)c(=O)n1CC (stereo unspecified)	1.9	38.6*	2.4	5.4	2.9	-6.3	35.9*	8.3*
O=C(Nc1ccc(S(=O)(=O)Nc2nccs2)cc1)/C(=C/c1ccccc1Cl)NC(=O)c1ccccc1	-57.6	77.9*	-11.9	1.0	2.0	-1.5	67.7*	34.6*
CC12CCC(=O)N1C(C(=O)NNC(=O)c1ccc(F)cc1)CS2 (stereo unspecified)	4.7	2.0	-1.9	3.9	1.0	-0.6	·	·
O=C(Nc1cccc(S(=O)(=O)Nc2ccc(Cl)cc2)c1)c1cc2c(s1)CCCC2	-140.1	43.0*	-91.9	-134.9	-3.7	15.4	29.2	16.8*
COc1ccc(CNC(=S)OC2CCC23CCC(c2ccccc2)CC3)cc1 (stereo unspecified)	-14.5	1.4	·	-4.5	-1.3	·	·	·
CCOc1cc(/C=C2\SC(=S)N(N3CCOCC3)C2=O)ccc1O	-1.9	-1.4	7.7	·	0.1	1.5	·	·
CCc1nnc(NC(=O)Nc2ccc(Cl)cc2)s1	-1.6	38.5*	3.3	-5.9	1.9	10.3	8.5	11.6*
CC[C@H](CCCCCC#N)CCC(=O)N(c1ccccc1)c1ccccc1	-6.8	-1.9	·	1.5	2.4	·	·	·
